Sampled rows, rich in hits. Any-hit rate of the full collection: about 3.1%.
FGF22 binding-1: binders of human FGF22 protein, primary screen, FGF22 synaptogenesis inhibitor project, biophysical, thermal shift, single point; recombinant FGF22 thermal shift, SYPRO orange fluorescence; percent of sucrose octasulfate shift, DMSO zero; activity (Tm shift, normalised), % at 9.99 µM; actives 1.5% (n = 340,000); AID 651658, 2012;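 active = mean Tm shift, scaled 0 neutral to 100 positive control, at about 1.3% or above, every replicate too, limit read from the data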
Target sequence (Q9HCT0 whole entry, looked up): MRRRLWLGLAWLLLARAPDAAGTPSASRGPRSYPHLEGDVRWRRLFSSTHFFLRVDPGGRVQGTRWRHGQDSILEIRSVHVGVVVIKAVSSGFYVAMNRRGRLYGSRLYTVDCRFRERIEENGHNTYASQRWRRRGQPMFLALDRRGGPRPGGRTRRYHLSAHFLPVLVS
PAX8 reporter: inhibitors of PAX8-driven TPO luciferase reporter, primary screen, RMG-I cells, single concentration. inhibition, % at 12.6 µM. SteadyGlo, 24 h. actives 1.2% (n = 360,000). AID 652154, 2013;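 active = mean replicate inhibition at least 60% with every replicate also reaching 60%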;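 note: luciferase light reporting Pax8 driven TPO promoter activity; plate controls were median of neutral control wells for no effect and mitoxantrone controls for full effect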
Env fusion inh: inhibitors of HIV-1 Env-driven cell-cell fusion, primary screen, HeLa-JRFL effector, CEM21 target cells, luciferase; inhibition, % at 12.3 µM; actives 1.1% (n = 360,000); AID 651610, 2012;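 active = mean replicate inhibition score of at least 50 and every replicate individually at or above 50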;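 note: 0% = plate neutral controls and 100% = maraviroc near 300 nM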
FN deposit inh: inhibitors of fibronectin matrix deposition, primary screen, AH1F cells, Alexa488-fibronectin fluorescence, plate reader; actives 0.086% (n = 350,000); AH1F fibroblasts, overnight; inhibition, % at 12.6 µM;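 active = mean inhibition across replicates of 30% or more, regardless of how many single replicates reach that level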;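 note: positive control wells lacked labelled fibronectin entirely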
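Assay system: AH1F fibroblast monolayer, labelled fibronectin deposition. Amount: 10000 cells per well. Also added: labelled fibronectin 24 nM. Compound: single-point pinned compound. Incubation: cell attachment 1 h, compound and FN exposure overnight. Detection: fluorescence after three HBSS washes, excitation 485 nm, emission 525 nm. Read-out: inhibition of fibronectin deposition signal.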
PGC1a acetyl inh: inhibitors of PGC1a acetylation signal, primary screen, cell-based, U2OS, AlphaScreen, inhibitor mode | AlphaScreen anti-acetyl-lysine; with virally co-expressed GCN5 acetyltransferase | inhibition, % at 15.6 µM | actives 0.17% (n = 350,000) | AID 651687, 2012;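 active = every replicate shows inhibition of at least 40%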;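 note: 0% = neutral control wells and 100% = positive control wells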
EWS-Fli inh: EWS/Fli-driven NR0B1 reporter inhibitors, primary screen, A673 cells, NR0B1 luciferase, luminescence, MLPCN library; actives 0.67% (n = 350,000); inhibition, % at 12.6 µM; AID 651661, 2012; viability-normalised;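 active = mean inhibition of at least 50% after viability correction, with every replicate also passing that limit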;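 note: firefly luciferase signal divided by Alamar Blue viability fluorescence both relative to DMSO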
FGF22 binding-2: binders of human FGF22 protein, dose response, FGF22 synaptogenesis inhibitor project, biophysical, thermal shift, cherry-pick retest | thermal shift activity, °C (ΔTm) at 38 µM | actives 2% (n = 1,000) | shares compounds with FGF22 binding-1 | recombinant FGF22 thermal shift, SYPRO orange fluorescence;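 active = fitted rise in melting shift crosses a set limit at or below the top valid dose tested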
FGF22 TSA DP: binders of human FGF22 protein, dose response, FGF22 synaptogenesis inhibitor project, biophysical, thermal shift, dry powder; shares compounds with FGF22 binding-1; Thermal shift assay, SYPRO orange, melting temperature shift; Tm shift (activity), % at 38 µM; 50 tested, under 10 active; AID 743017, 2013;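 active = compounds whose fitted dose curve of melting temperature shift rises past a set threshold within the tested doses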
SYPRO no-protein: compound-only thermal shift signal without protein, dose response, artefact control for FGF22 binder project, biochemical, cherry-picked samples, RT-PCR instrument | shares compounds with FGF22 binding-1 | compound-only SYPRO orange thermal shift counter-screen, no protein | AC50, µM (top dose mostly 38 µM) | actives 2% (n = 1,000);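 active = rising signal whose fitted curve reaches the 0.54 level within the top valid dose, showing a melting point, actives reach about 13 µM in these data; inactive = the rest, including activity in the opposite direction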; note: value is where the raw curve crosses a fixed level and not half-maximal
* = called active by the depositor; i = inactive; x = not tested or not shown; [ ] = another dose, or the depositor's remark.

SMILES	FGF22 binding-1	PAX8 reporter	Env fusion inh	FN deposit inh	PGC1a acetyl inh	EWS-Fli inh	FGF22 binding-2	SYPRO no-protein	others
CO[C@@H]1CN(C)C(=O)c2ccc(NC(=O)C3CCCC3)cc2OC[C@@H](C)N(CCC(F)(F)F)C[C@H]1C	0	x	22[16.7 µM]	-11	-1	-9	x	x
C[C@H](O)C#Cc1ccc2c(c1)O[C@H](CN(C)C(=O)c1ccccc1)[C@@H](C)CN([C@H](C)CO)S2(=O)=O	0	x	-13[16.7 µM]	-7	7	-3	x	x
Cc1nc2cc3ccccc3cc2n1C	x	-33	x	-2	x	x	x	x
CC(C)[C@H]1COCc2cn(nn2)CCC[C@H](C)C(=O)N1	x	x	x	4	x	x	x	x
O=C(C(=O)N1CCC(CNS(=O)(=O)Cc2ccccc2)CC1)c1cccs1	27*	2	-11	6	x	3	0.071	i
CCOC(=O)C1(C)CCCN(C(=O)c2cccc(C#N)c2)C1 (stereo unspecified)	2.0*	-2	22	0	x	3	-0.038	i
C[C@@H]1CN([C@H](C)CO)S(=O)(=O)c2ccc(C#CC3CCCC3)cc2O[C@@H]1CN(C)Cc1cncnc1	x	41	3[16.7 µM]	-13	-8	6	x	x
C[C@H]1CN([C@@H](C)CO)C(=O)Cc2cc(NC(=O)Cc3cn(C)c4ccccc34)ccc2O[C@@H]1CN(C)C	0	8	x	1	-5	0	x	x
CC(=O)c1ccc(S(=O)(=O)N2CCN(CC(=O)Nc3ccc(Cl)c([N+](=O)[O-])c3)CC2)cc1	2.6*	6	x	-1	x	8	0.023	i
C[C@@H]1CN([C@@H](C)CO)S(=O)(=O)c2ccc(-c3ccc(F)cc3)cc2O[C@H]1CN(C)C(=O)C1CC1	x	x	1[16.7 µM]	-4	1	23	x	x
COc1ccc(Cn2c(=O)[nH]c3cc(C(=O)N4CCN(c5ccccc5F)CC4)ccc3c2=O)cc1	0	0	3	-3	x	14	x	x
COc1ccc(NC(=O)Nc2ccc3c(c2)C(=O)N([C@@H](C)CO)C[C@H](C)[C@H](CN(C)Cc2ccc(C(=O)O)cc2)OCCCC[C@H](C)O3)cc1	0	7	27[16.7 µM]	x	12	-2	x	x
O=C(Nc1cccc(F)c1)N1C[C@@H]2[C@H](c3ccccc31)[C@H](CO)N2C(=O)c1cccnc1	1.4*	-2	x	-12	-1	-11	0.2[42 µM]	i
CNS(=O)(=O)c1ccc(NC(=O)c2cnn3c(C(F)F)cc(-c4ccccc4)nc23)cc1	43*	-9	-4	1	-1	7	x	x
COC12CC(=O)C(C(C)=O)=C(O)C1(C)c1c(O)c(C)c(O)c(C(C)=O)c1O2 (stereo unspecified)	1.4*	x	x	x	7	10	0.14	i
O=C(CCN1CCCCC1)NCC[C@H]1CC[C@H](NS(=O)(=O)c2cccc(F)c2)[C@H](CO)O1	0	-8	15[16.7 µM]	-20	-12	0	x	x
COc1ccccc1NC(=O)N1CCCCN2[C@@H](CO)[C@@H](c3ccc(-c4cccc(C)c4)cc3)[C@@H]2C1	0	104*	x	x	-4	57*	x	x
C[C@@H]1CN([C@H](C)CO)S(=O)(=O)c2ccc(C3=CCCCC3)cc2O[C@H]1CN(C)C(=O)CN(C)C	1.2*	x	21[16.7 µM]	-6	-28	-4	0.22[42 µM]	i
O=C(CCc1c[nH]c2ccccc12)Nc1ccc(Nc2cccnc2)cc1	2.0*	-7	1	3	x	15	-0.069	i
O=C(C[C@H]1C[C@H]2c3cc(NC(=O)c4cccnc4)ccc3O[C@H]2[C@H](CO)O1)NCc1ccccc1F	x	1	4[16.7 µM]	-5	-6	4	x	x
COc1cc(C2C(C#N)=C(N)Oc3n[nH]c(-c4cccnc4)c32)cc(Br)c1O (stereo unspecified)	1.8*	-1	4	-3	x	5	0.28	i
C[C@H]1CCCCO[C@H](CN(C)S(=O)(=O)c2ccc(Cl)cc2)[C@@H](C)CN([C@@H](C)CO)C(=O)c2cc(NC(=O)NC3CCCCC3)ccc2O1	0	3	5[16.7 µM]	x	2	2	x	x
CCc1ccc(N2CC(C(=O)OCC(=O)Nc3ccc(C#N)cc3)CC2=O)cc1 (stereo unspecified)	1.6*	-8	3	0	1	-3	0.06	i
Cc1cc(NC(=O)Nc2ccc3c(ccn3C)c2)sn1	2.8*	-102	-36	7	-5	-78	0.14	i	FGF22 TSA DP=0
O=C(COc1nc2ccccc2nc1N1CCOCC1)NC1CCCCC1	0	-15	-1	-2	1	0	x	x
SMILES	FGF22 binding-1	PAX8 reporter	Env fusion inh	FN deposit inh	PGC1a acetyl inh	EWS-Fli inh	FGF22 binding-2	SYPRO no-protein	others
O=C(C[C@H]1CC[C@H](NC(=O)NC2CCCC2)[C@H](CO)O1)NCc1ccc(F)cc1	0	-3	-1[16.7 µM]	x	-16	-1	x	x
C[C@H]1CN([C@@H](C)CO)C(=O)c2cc(NC(=O)C3CC3)ccc2O[C@@H]1CN(C)C(=O)Nc1ccc(F)cc1	0	-11	6[16.7 µM]	x	1	x	x	x
CC(=O)Nc1ccc(C(=O)N/N=C/c2cc(Br)cc(Br)c2O)cc1	2.8*	1	6	5	26	26	-0.18	i
CO[C@H]1CN(C)C(=O)c2cc(C#N)ccc2OC[C@@H]2O[C@H](CC[C@H]2OC)CCN(C)C(=O)[C@@H]1C	0	10	15[16.7 µM]	-3	-3	-7	x	x
C[C@@H]1CN([C@H](C)CO)C(=O)c2cc(N(C)C)ccc2O[C@@H](C)CCCCO[C@H]1CN(C)C(=O)Nc1cccc2ccccc12	x	52	21[16.7 µM]	x	-23	19	x	x
CCC(C)[C@H](NC(=O)N1CCn2c1nc1ccccc12)C(=O)NCCc1ccc(OC)c(OC)c1 (stereo partly specified)	0	29	5	3	0	9	x	x

Screening data: PubChem BioAssay, Broad Institute
